# According to ChEMBL document CHEMBL2074545, “Transport of bile acids, sulfated steroids, estradiol 17-beta-D-glucuronide, and leukotriene C4 by human multidrug resistance protein 8 (ABCC11)” (Mol Pharmacol, 2004):
# Experiments:
# [1] = target: ATP-binding cassette sub-family C member 11 (Homo sapiens) (UniProt Q96J66); experiment: TP_TRANSPORTER: inhibition of Estradiol-17beta-D-glucuronide uptake by Probenecid at a concentration of 10 uM in membrane vesicle from MRP8-expressing LLC-PK1 cells; type: functional, cell membranes; set-up: scale not given: the % may be the effect or the level left
# Outline: (§1)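 Vesicles (10 µg) from LLC-PK1-MRP8-3 cells incubated 10 min at 37°C with 1 µM [3H]E217βG plus modulator, in 0.25 M sucrose, 10 mM Tris-HCl pH 7.4, 10 mM MgCl2, creatine phosphate/creatine kinase, with 4 mM ATP or 4 mM AMP. Rapid filtration, scintillation counting. ATP-dependent uptake (ATP minus AMP) expressed as % of modulator-free uptake. At least three measurements, each in duplicate.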
# [2] = target: ATP-binding cassette sub-family C member 11 (Homo sapiens) (UniProt Q96J66); experiment: TP_TRANSPORTER: inhibition of Estradiol-17beta-D-glucuronide uptake by 2,4-dinitrophenyl-S-glutathione at a concentration of 10 uM in membrane vesicle from MRP8-expressing LLC-PK1 cells; type: functional, cell membranes; set-up: scale not given: the % may be the effect or the level left; outline: as §1
# [3] = target: ATP-binding cassette sub-family C member 11 (Homo sapiens) (UniProt Q96J66); experiment: TP_TRANSPORTER: inhibition of Estradiol-17beta-D-glucuronide uptake by cGMP at a concentration of 10 uM in membrane vesicle from MRP8-expressing LLC-PK1 cells; type: functional, cell membranes; set-up: scale not given: the % may be the effect or the level left; outline: as §1
# [4] = tested on: CN(Cc1cnc2nc(N)nc(N)c2n1)c1ccc(C(=O)N[C@@H](CCC(=O)O)C(=O)O)cc1; conditions: LLC-PK1; Membrane vesicle
# [5] = tested on: C[C@]12CC[C@H](OS(=O)(=O)O)CC1=CC[C@@H]1[C@@H]2CC[C@]2(C)C(=O)CC[C@@H]12; conditions: LLC-PK1; Membrane vesicle
# [6] = tested on: C[C@]12CC[C@@H]3c4ccc(O)cc4CC[C@H]3[C@@H]1CC[C@@H]2O[C@@H]1O[C@H](C(=O)O)[C@@H](O)[C@H](O)[C@H]1O; conditions: LLC-PK1; Membrane vesicle
# [7] = target: ATP-binding cassette sub-family C member 11 (Homo sapiens) (UniProt Q96J66); experiment: TP_TRANSPORTER: inhibition of Estradiol-17beta-D-glucuronide uptake by Leukotrien C4 at a concentration of 1 uM in membrane vesicle from MRP8-expressing LLC-PK1 cells; type: functional, cell membranes; set-up: scale not given: the % may be the effect or the level left; outline: as §1
# [8] = target: ATP-binding cassette sub-family C member 11 (Homo sapiens) (UniProt Q96J66); experiment: TP_TRANSPORTER: inhibition of Estradiol-17beta-D-glucuronide uptake by Indomethacin at a concentration of 10 uM in membrane vesicle from MRP8-expressing LLC-PK1 cells; type: functional, cell membranes; set-up: scale not given: the % may be the effect or the level left; outline: as §1
# [9] = target: ATP-binding cassette sub-family C member 11 (Homo sapiens) (UniProt Q96J66); experiment: TP_TRANSPORTER: inhibition of Estradiol-17beta-D-glucuronide uptake by MK-571 at a concentration of 10 uM in membrane vesicle from MRP8-expressing LLC-PK1 cells; type: functional, cell membranes; set-up: scale not given: the % may be the effect or the level left; outline: as §1
# [10] = target: ATP-binding cassette sub-family C member 11 (Homo sapiens) (UniProt Q96J66); experiment: TP_TRANSPORTER: inhibition of Estradiol-17beta-D-glucuronide uptake by Glycocholate at a concentration of 10 uM in membrane vesicle from MRP8-expressing LLC-PK1 cells; type: functional, cell membranes; set-up: scale not given: the % may be the effect or the level left; outline: as §1
# [11] = target: ATP-binding cassette sub-family C member 11 (Homo sapiens) (UniProt Q96J66); experiment: TP_TRANSPORTER: inhibition of Estradiol-17beta-D-glucuronide uptake by Glycolithocholate at a concentration of 10 uM in membrane vesicle from MRP8-expressing LLC-PK1 cells; type: functional, cell membranes; set-up: scale not given: the % may be the effect or the level left; outline: as §1
# [12] = target: ATP-binding cassette sub-family C member 11 (Homo sapiens) (UniProt Q96J66); experiment: TP_TRANSPORTER: inhibition of Estradiol-17beta-D-glucuronide uptake by Dehydroepiandrosterone-3-sulfate at a concentration of 10 uM in membrane vesicle from MRP8-expressing LLC-PK1 cells; type: functional, cell membranes; set-up: scale not given: the % may be the effect or the level left; outline: as §1
# [13] = target: ATP-binding cassette sub-family C member 11 (Homo sapiens) (UniProt Q96J66); experiment: TP_TRANSPORTER: inhibition of Estradiol-17beta-D-glucuronide uptake by Sildenifil at a concentration of 10 uM in membrane vesicle from MRP8-expressing LLC-PK1 cells; type: functional, cell membranes; set-up: scale not given: the % may be the effect or the level left; outline: as §1
# Chain of ATP-binding cassette sub-family C member 11 (Homo sapiens), Q96J66 (Q96J66 whole entry): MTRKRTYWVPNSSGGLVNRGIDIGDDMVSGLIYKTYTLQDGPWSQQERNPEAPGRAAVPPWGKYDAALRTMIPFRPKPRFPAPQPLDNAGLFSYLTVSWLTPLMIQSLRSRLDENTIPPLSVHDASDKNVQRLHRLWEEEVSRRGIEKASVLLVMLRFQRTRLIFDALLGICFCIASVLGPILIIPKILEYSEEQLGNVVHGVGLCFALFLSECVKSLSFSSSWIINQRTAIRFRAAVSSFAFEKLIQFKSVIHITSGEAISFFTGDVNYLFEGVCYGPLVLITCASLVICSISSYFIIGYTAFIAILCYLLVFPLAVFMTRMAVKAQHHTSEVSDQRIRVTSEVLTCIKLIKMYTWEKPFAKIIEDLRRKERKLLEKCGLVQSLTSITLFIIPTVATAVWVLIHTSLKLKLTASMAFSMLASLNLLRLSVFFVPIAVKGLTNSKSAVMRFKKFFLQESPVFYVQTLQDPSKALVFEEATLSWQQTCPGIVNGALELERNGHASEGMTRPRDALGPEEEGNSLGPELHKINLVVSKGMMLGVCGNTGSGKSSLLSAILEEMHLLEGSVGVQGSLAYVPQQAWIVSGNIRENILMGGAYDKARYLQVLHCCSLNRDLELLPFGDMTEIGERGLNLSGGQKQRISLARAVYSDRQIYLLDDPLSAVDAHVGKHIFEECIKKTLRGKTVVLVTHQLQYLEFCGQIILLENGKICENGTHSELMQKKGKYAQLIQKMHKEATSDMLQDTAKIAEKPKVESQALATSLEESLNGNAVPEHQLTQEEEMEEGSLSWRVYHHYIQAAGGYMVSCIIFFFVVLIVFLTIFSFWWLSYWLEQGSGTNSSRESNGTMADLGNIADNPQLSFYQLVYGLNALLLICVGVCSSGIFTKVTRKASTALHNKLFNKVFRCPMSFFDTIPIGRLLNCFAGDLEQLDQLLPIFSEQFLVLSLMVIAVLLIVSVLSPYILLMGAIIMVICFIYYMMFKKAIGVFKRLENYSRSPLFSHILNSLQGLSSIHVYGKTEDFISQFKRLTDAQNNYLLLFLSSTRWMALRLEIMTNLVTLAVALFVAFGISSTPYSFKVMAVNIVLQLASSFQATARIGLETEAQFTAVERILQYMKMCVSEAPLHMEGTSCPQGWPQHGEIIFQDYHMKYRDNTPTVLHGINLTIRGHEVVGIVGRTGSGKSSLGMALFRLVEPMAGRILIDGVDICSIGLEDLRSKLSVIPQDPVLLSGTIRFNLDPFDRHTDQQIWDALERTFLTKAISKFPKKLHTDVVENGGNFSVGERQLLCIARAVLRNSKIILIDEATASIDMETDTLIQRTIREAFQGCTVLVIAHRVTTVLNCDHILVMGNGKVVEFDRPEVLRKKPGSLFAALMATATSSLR
# Chain of ATP-binding cassette sub-family C member 11 (Homo sapiens) (Q96J66 whole entry): as above
molecule,measurement,setting,value
CCCN(CCC)S(=O)(=O)c1ccc(C(=O)O)cc1,Activity,[1],76%
N[C@@H](CCC(=O)N[C@H](CSc1ccc([N+](=O)[O-])cc1[N+](=O)[O-])C(=O)NCC(=O)O)C(=O)O,Activity,[2],17%
Nc1nc2c(ncn2[C@@H]2O[C@@H]3COP(=O)(O)O[C@H]3[C@H]2O)c(=O)[nH]1,Activity,[3],73%
"ATP-binding cassette sub-family C member 11 (Homo sapiens), Q96J66",Km,[4],957 µM
same,Km,[5],13 µM
same,Km,[6],62.9 µM
CCCCC/C=C\C\C=C/C=C/C=C/[C@@H](SC[C@@H](NC(=O)CC[C@H](N)C(=O)O)C(=O)NCC(=O)O)[C@@H](O)CCCC(=O)O,Activity,[7],72%
COc1ccc2c(c1)c(CC(=O)O)c(C)n2C(=O)c1ccc(Cl)cc1,Activity,[8],64%
CN(C)C(=O)CCSC(SCCC(=O)O)c1cccc(/C=C/c2ccc3ccc(Cl)cc3n2)c1 (stereo not drawn),Activity,[9],25%
C[C@H](CCC(=O)NCC(=O)O)[C@H]1CC[C@H]2[C@@H]3[C@H](O)C[C@@H]4C[C@H](O)CC[C@]4(C)[C@H]3C[C@H](O)[C@]12C,Activity,[10],62%
C[C@H](CCC(=O)NCC(=O)O)[C@H]1CC[C@H]2[C@@H]3CC[C@@H]4C[C@H](O)CC[C@]4(C)[C@H]3CC[C@]12C,Activity,[11],16%
C[C@]12CC[C@H](OS(=O)(=O)O)CC1=CC[C@@H]1[C@@H]2CC[C@]2(C)C(=O)CC[C@@H]12,Activity,[12],196%
CCCc1nn(C)c2c(=O)[nH]c(-c3cc(S(=O)(=O)N4CCN(C)CC4)ccc3OCC)nc12,Activity,[13],79%
